Compounds with a hit are over-represented: about 1.5% of the library has one in this group of screens.
APJ ag: agonists of human APJ apelin receptor. activation, % at 20 µM. actives 0.11% (n = 330,000). P35414. CHO-K1 APJ PathHunter beta-arrestin, luminescence; 0% DMSO wells, 100% apelin. AID 2520;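 active means activation more than six SD over the plate average, tested at 20 µM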
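Incubation: overnight seeding, 90 min compound at 25 °C, 1 h detection; test system: PathHunter CHO-K1 APJ (AGTRL-1) beta-arrestin reporter cells; amount: 1000 cells/well; doses: one dose, 20 µM compound, 1% DMSO; measured by: beta-gal luminescence; measure: agonist-driven arrestin binding to APJ; benchmarks: negative DMSO alone, positive Apelin-13 at 10 nM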
CXCR6 inh: blocks human CXCR6 beta-arrestin recruitment. actives 0.36% (n = 360,000). CHO-K1 PathHunter CXCR6 beta-arrestin, luminescence. inhibition, % at 20 µM. AID 602244; in the data active means inhibition above about 34%, passing the limit was not always enough;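 further: antagonist mode with CXCL16 agonist at 10 nM final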
Target sequence (O00574 whole entry, looked up): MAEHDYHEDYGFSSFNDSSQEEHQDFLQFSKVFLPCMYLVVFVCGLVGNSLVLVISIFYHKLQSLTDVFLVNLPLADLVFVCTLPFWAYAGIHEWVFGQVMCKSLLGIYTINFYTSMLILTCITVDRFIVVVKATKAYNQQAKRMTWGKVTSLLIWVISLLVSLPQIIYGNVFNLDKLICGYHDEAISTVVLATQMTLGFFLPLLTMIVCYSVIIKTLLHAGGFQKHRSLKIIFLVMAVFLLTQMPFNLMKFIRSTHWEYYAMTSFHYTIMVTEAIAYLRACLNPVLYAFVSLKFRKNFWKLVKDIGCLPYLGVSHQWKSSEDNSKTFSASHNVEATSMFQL
EBI2 antag: antagonists of human EBI2 receptor; P32249; EBI2 beta-arrestin recruitment, luminescence, 7a,25-OHC stimulated; inhibition, % at 5 µM; actives 0.81% (n = 360,000); in the data active means inhibition above about 38%;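 further: enzyme fragment complementation signal reports receptor beta-arrestin coupling in cells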
APJ antag: blocks the human apelin receptor APJ. CHO-K1 APJ beta-arrestin complementation, luminescence. inhibition, % at 20 µM. actives 0.32% (n = 330,000). AID 2521;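 active means inhibition above about 40% at 20 µM, limit read from the data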;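 further: cells challenged with 10 nM apelin-13 agonist together with compound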
CCR6 antag: antagonists of human CCR6 receptor; P51684; CHO-K1 CCR6 PathHunter beta-arrestin, luminescence, CCL20-stimulated; inhibition, % at 20 µM; actives 0.49% (n = 340,000);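 active means compounds whose inhibition of the agonist-driven luminescence signal at 20 µM reaches about 50%, limit read from the data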;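 further: cells stimulated with CCL20 at 14 nM final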
Target sequence (P51684 whole entry, looked up): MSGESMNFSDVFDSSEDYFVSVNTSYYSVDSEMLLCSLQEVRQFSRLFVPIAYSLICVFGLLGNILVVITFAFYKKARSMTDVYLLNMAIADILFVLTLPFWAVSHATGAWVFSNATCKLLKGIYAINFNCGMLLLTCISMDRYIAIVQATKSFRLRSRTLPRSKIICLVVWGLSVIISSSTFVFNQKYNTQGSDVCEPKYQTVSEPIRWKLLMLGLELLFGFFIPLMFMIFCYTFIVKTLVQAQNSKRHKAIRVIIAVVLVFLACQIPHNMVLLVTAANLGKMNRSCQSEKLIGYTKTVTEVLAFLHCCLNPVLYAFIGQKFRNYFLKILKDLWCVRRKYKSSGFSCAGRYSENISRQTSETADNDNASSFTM
Of the large screens only hits and unclear results are named; the others gave an inactive call.

O=C(Cn1ncc(Cl)c(Cl)c1=O)N1CCc2ccccc21	EBI2 antag 43 (no result: APJ ag, APJ antag)
CN(C)c1nc(N/N=C/c2ccccc2O)nc(Nc2ccc(F)cc2)n1	CXCR6 inh 68, CCR6 antag 71
Cn1c(SCc2ccccc2C#N)nc2ccccc2c1=O	none
COc1ccc(NC(=O)c2nc(S(=O)(=O)Cc3cccc(C)c3)ncc2Cl)c(OC)c1	EBI2 antag 50
CCc1c(-c2cccc(OC)c2)ncn1Cc1cccc(-c2ccccc2)c1	none (no result: APJ ag, CXCR6 inh, APJ antag, CCR6 antag)
CS(=O)(=O)c1ccc(C(=O)OCC(=O)NC23CC4CC(CC(C4)C2)C3)cc1[N+](=O)[O-]	EBI2 antag 65
O=C(c1cccs1)c1no[n+]([O-])c1C(=O)c1cccs1	APJ ag 30
COc1ccc(N2CC(C(=O)Nc3ccccc3N3CCCC3)CC2=O)c(OC)c1 (stereo unspecified)	none
N#CC(=C1C=CC(=NO)C(Cl)=C1)c1ccc(Cl)cc1	CCR6 antag 67 (no result: APJ ag, APJ antag)
COc1cccc(/C=N/Nc2nc(Nc3ccccc3)nc(-n3nc(C)cc3C)n2)c1O	CXCR6 inh 57, EBI2 antag 66, CCR6 antag 67
O=C(CN1CCN(c2ncc(C(F)(F)F)cc2Cl)CC1)N1CCN(c2ncc(C(F)(F)F)cc2Cl)CC1	none
Cc1ccc(S(=O)(=O)N2C[C@H]3n4c(=O)ccc(=O)n4C[C@H](OC(=O)NCC4CCCCC4)[C@@]3(O)C2)cc1	none (no result: APJ ag, APJ antag, CCR6 antag)
C=CCN1C(=O)CS/C1=N/c1nccs1	none
CCOC(=O)COc1ccc2ccccc2c1/C=C/[N+](=O)[O-]	CCR6 antag 75 (no result: APJ ag, APJ antag)
CN(C)/C=C1/C(=O)N(c2ccc([N+](=O)[O-])cc2)N=C1c1ccccc1	none (no result: CXCR6 inh, EBI2 antag, CCR6 antag)
COCCn1c(C)cc(C(=O)CSc2cc(C)c3ccc(OC)cc3n2)c1C	none
N#C/C(=C\c1ccc(-c2cccc([N+](=O)[O-])c2)o1)C(=O)Nc1nc(-c2cccs2)cs1	CCR6 antag 84
CN(C)c1ccc(Cc2cc3c(O)ccc(O)c3cc(Cc3ccc(N(C)C)cc3)c2=O)cc1	CXCR6 inh 34 (no result: APJ ag, APJ antag, CCR6 antag)
CC(C)c1c(O)ccc2c1CC[C@H]1C(C)(C)CCC[C@]21C	EBI2 antag 53 (no result: APJ ag, APJ antag)
COc1ccc(-c2c(-c3ccsc3)oc3ccc(N4CCOCC4)cc23)cc1	none
FC(F)(F)c1cc(C(F)(F)F)c2ccc(N/N=C/c3ccccc3)nc2n1	none
C=C1CC2(OC1=O)c1ccccc1CCc1ccccc12	CXCR6 inh 45, CCR6 antag 68 (no result: APJ ag, APJ antag)
Cc1ccccc1C(=O)c1cccn1CC(=O)N1CCCCC1	none
CC1(C)CCCN(C(=O)c2ccc3c(c2NCCO)C(=O)c2ccccc2C3=O)C1	EBI2 antag 38
CC(C)C[C@H]1C(=O)N2CCC[C@H]2[C@]2(O)O[C@](NC(=O)C3C=C4c5cccc6[nH]c(Br)c(c56)C[C@H]4N(C)C3)(C(C)C)C(=O)N12 (stereo partly specified)	EBI2 antag 90
CCOc1ccc2oc(C(=O)N3CCN(c4ccccn4)CC3)c(C)c2c1	EBI2 antag 63
CC(C)Cc1ccc(CN2CCCC(NC(=O)CCN3CCOCC3)C2)cc1 (stereo unspecified)	none
C=Cc1ccc(Cn2c(C)c(C(=O)NCc3ccccc3C(F)(F)F)sc2=O)cc1	none (no result: APJ ag, APJ antag, CCR6 antag)
COc1ccc(C(=O)CC(=O)C(=O)Nc2cccc(F)c2)cc1	none
CC1CCN(C(=O)C2CCCN2S(=O)(=O)c2ccc(Cl)cc2)CC1 (stereo unspecified)	none
Cc1cccc(NS(=O)(=O)c2ccc(NC(=O)CN(c3cc([N+](=O)[O-])ccc3C)S(C)(=O)=O)cc2)c1	EBI2 antag 86
C=C1CC(COc2ccc3c(C)c(Cl)c(=O)oc3c2)(c2ccccc2)OC1=O (stereo unspecified)	CXCR6 inh 37, EBI2 antag 56 (no result: APJ ag, APJ antag)
Cn1cc(/C=C2\SC(=O)NC2=S)c2ccccc21	CCR6 antag 53
CC(=O)c1sc2nc(-c3cccs3)ccc2c1N	none
C/C(=N/NC(=O)CNC(=O)c1ccncc1)c1ccco1	none
CCN(Cc1ccccc1)c1ccccc1	none (no result: APJ ag, APJ antag)
Cc1cccc(N2CCN(C(=O)c3ccncc3)CC2C)c1 (stereo unspecified)	none
O=C(O)C[C@H]1c2ccc(C(F)(F)F)cc2S(=O)(=O)N1Cc1ccccc1	none
C[C@@H](C(=O)NCCc1c[nH]c2ccccc12)[C@@H]1C[C@@]1(C)[C@@H](NC(=O)OCc1ccccc1)c1ccccc1	EBI2 antag 75
O=C(OCC(=O)c1ccc(S(=O)(=O)N2CCCC2)cc1)C1=COCCO1	CCR6 antag 53
CC(=O)c1ccc(N=Nc2c(C)[nH]n(-c3ccccc3)c2=O)cc1	CXCR6 inh 40
CC(NC(C(=O)c1ccccc1)c1ccccc1)c1ccccc1 (stereo unspecified)	CXCR6 inh 37, CCR6 antag 78 (no result: APJ ag, APJ antag)
C/C(Cl)=C\Cn1c(O)c(N=NC(N)=S)c2cc(Br)ccc21	CCR6 antag 55
CCc1ccc(OCCCCN(C)Cc2ccccc2)cc1	none
CCCN(CCC)Cc1c(C(=O)N/N=C/c2c[nH]c3ccccc23)nnn1-c1nonc1N	none
O=C1C=C(N2CCOCC2)CCC1	none
CC(=NNC(=S)N1CCCCCC1)c1cccc2cccnc12	CCR6 antag 91 (no result: APJ ag, APJ antag)
CCN(CC)CCCN1C(=O)C(O)=C(C(=O)c2ccco2)C1c1ccc(OC(C)C)cc1 (stereo unspecified)	CCR6 antag 93
Cc1cccc(C)c1NC(=O)c1nc(S(=O)(=O)Cc2ccccc2)ncc1Cl	CXCR6 inh 54, CCR6 antag 55
CCOC(=O)COc1ccc(/C=C/[N+](=O)[O-])c(OCC(=O)OCC)c1	CCR6 antag 55
C=CCNc1nc(NCc2ccc(N(C)C)cc2)c2sc(-c3ccccc3)cc2n1	none (no result: APJ ag, APJ antag, CCR6 antag)
CCCCc1c(-c2ccccc2OC)ncn1CCc1ccccc1Cl	none (no result: APJ ag, APJ antag, CCR6 antag)
O=c1nc2cccc3c2=c(/c1=C(\O)c1ccccc1)c1ccccc1c3=O	CCR6 antag 52
Cn1cnc(S(=O)(=O)N2CCCCC2c2cc(C(=O)NCc3ccc(Cl)c(Cl)c3)no2)c1 (stereo unspecified)	none (no result: APJ ag, APJ antag, CCR6 antag)
O=S1(=O)C[C@H](N2CCC(Cc3ccccc3)CC2)[C@@H](COCc2ccccc2)N1	none (no result: APJ ag, APJ antag, CCR6 antag)
Cc1cc(C)n(CCc2nc(-c3cccs3)cs2)n1	none
O=C(CSc1c2c(nc3cc(Cl)ccc13)CCCC2)NCc1ccco1	none
O=C(Cc1ccccc1F)NC1CCCN(Cc2ccc(Cl)cc2)C1 (stereo unspecified)	none
COC(=O)c1cc(=O)n(Cc2ccc3c(c2)OCO3)c(=Nc2ccc(F)c(Cl)c2)s1	EBI2 antag 64
CC(C)(C)c1nnc(N/N=C/c2ccccc2O)n(N)c1=O	EBI2 antag 81
COc1cccc(/C=C/C(=O)OCC(=O)Nc2cccc(S(=O)(=O)NC3=NCCCCC3)c2)c1	none
CCCCCCCCN1C(=O)[C@H](CC(=O)NCCCN2CCCC2=O)C[C@@]2(C(=O)OC)CCCCC=C12	none (no result: APJ ag, APJ antag, CCR6 antag)
O=C(c1cc(-c2ccco2)on1)N1CCN(C(c2ccccc2)c2ccccc2)CC1	EBI2 antag 91
Cc1ccccc1NC(=O)c1nc(S(C)(=O)=O)ncc1Cl	none

Assay outcomes from PubChem.
